Shown are actives, neighbours in structure and some others; about 4.5% of the full set was active somewhere.
CHO parental Ca = signal in parental CHO cells, OX1R antagonist counter-screen. parental CHO-K1, ATP-induced calcium, Fluo-8 fluorescence. inhibition, % at 5.6 µM. 330,000 compounds, 0.63% hits;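 active = inhibition above that plate's mean sample inhibition plus 3 SD, cut at about 26% in these data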
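Assay system – parental CHO cells · Reagent – ATP stimulus · Detection – intracellular calcium via Fluo-8 no-wash fluorescent dye · Evaluation – percent inhibition of ATP-evoked calcium rise, normalized to controls · Controls – ATP wells versus no-ATP DMSO wells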
OX1R antag-1 = blocks the human orexin 1 receptor | OX1R-expressing cells, FRET antagonist read-out | inhibition, % at 6.6 µM | 330,000 compounds, 1.8% hits | AID 485270; in the data active = inhibition mostly above about 38%, no sharp cut-off; inactive = mostly below about 40%
TAAR1 agonist = human TAAR1 agonism; Q96RJ0; CHO RD-HGA16 TAAR1, Fluo-8 calcium fluorescence; vehicle wells 0%, saturating PEA agonist 100%; activation, % at 3 µM; 360,000 compounds, 0.99% hits; AID 624467;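 active = activation above the mean activation of all test compounds in the run plus 3 SD, cut at about 38% in these data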
Target sequence (Q96RJ0 whole entry, looked up): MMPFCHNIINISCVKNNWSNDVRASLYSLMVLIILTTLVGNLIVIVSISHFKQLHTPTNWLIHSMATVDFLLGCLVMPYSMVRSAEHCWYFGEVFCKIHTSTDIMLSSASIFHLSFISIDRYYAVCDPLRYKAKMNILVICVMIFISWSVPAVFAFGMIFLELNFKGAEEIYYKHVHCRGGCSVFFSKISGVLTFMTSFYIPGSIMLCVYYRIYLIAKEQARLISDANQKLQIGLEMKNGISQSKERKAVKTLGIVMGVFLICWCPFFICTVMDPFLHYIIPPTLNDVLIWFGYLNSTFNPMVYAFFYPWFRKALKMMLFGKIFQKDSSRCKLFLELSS
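Repeats: no replicates (n 1) | Material: CHO-derived RD-HGA16 cells with stable Gα16 and human TAAR1 | Technique: Kinetic Fluo-8 calcium fluorescence | Schedule: 17-24 h seeding, 75 min 37 °C dye, 30 min RT | Evaluation: % activation from peak over basal fluorescence ratio, DMSO-to-PEA scaled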
OX1R antag-2 = blocks the human orexin 1 receptor; inhibition, % at 5 µM; 330,000 compounds, 0.43% hits; O43613; CHO/OX1R cells, Fluo-8 calcium fluorescence, orexin A;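 active = inhibition above its plate's threshold, mean inhibition of all tested compounds on the plate plus 3 SD, cut at about 37% in these data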
TAAR1 antag = human TAAR1 antagonism | CHO RD-HGA16 TAAR1, Fluo-8 calcium fluorescence, antagonist | Q96RJ0 | 360,000 compounds, 1.5% hits | inhibition, % at 3 µM;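 active = inhibition above a per-plate cutoff, the mean inhibition of test compounds on that plate plus 3 SD, cut at about 49% in these data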
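Material: CHO RD-HGA16 cells bearing hTAAR1; compound dosing: one-point dosing, 3 µM nominal final; schedule: dye loading 75 min at 37 °C, then 30 min room temperature; measured by: calcium fluorescence with Fluo-8; control set: vehicle and agonist controls; replication: n of 1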
GPR7 antag = human neuropeptides B/W receptor 1 antagonism; P48145; GPR7-expressing cells, fluorescence antagonist assay; inhibition, % at 4.4 µM; 290,000 compounds, 1.1% hits; in the data active = inhibition above about 16%, passing the limit was not always enough;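 note: cells stimulated with the agonist NPW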
TAAR1 nonsel count = nonselective antagonist in TAAR1 antagonist counter-screen | shares compounds with TAAR1 antag | counterscreen cell line, calcium fluorescence, antagonist mode | inhibition, % at 3 µM | AID 651780 | 2,400 compounds, 77% hits; in the data active = inhibition above about 22%;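 note: CHO-Ga16 host cells stimulated with ATP at an EC80 level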
TAAR1 ant conf = human TAAR1 antagonism, confirmed. inhibition, % at 3 µM. TAAR1-expressing cells, fluorescence antagonist read-out. shares compounds with TAAR1 antag. 2,400 compounds, 40% hits; in the data active = inhibition above about 49%;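 note: CHO-Ga16 host cells challenged with agonist PEA near its EC80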
Ga16 nonsel ag = counter-screen for TAAR1 antagonists: nonselective Ga16 agonists. shares compounds with TAAR1 antag. Ga16-expressing cells, calcium fluorescence, agonist counterscreen. activation, % at 3 µM. AID 651953. 2,400 compounds, 18% hits; in the data active = activation above about 12%
TAAR1 ag counter = activates human TAAR1 in antagonist counter-screen. activation, % at 3 µM. shares compounds with TAAR1 antag. hTAAR1 cell line, fluorescence activation, agonist mode. AID 651955. 2,400 compounds, 2% hits; in the data active = activation above about 37%;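 note: CHO cells stably expressing TAAR1 with calcium dye readout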
Hits are given with their value; . = inactive; / = no result shown.

SMILES	CHO parental Ca	OX1R antag-1	TAAR1 agonist	OX1R antag-2	TAAR1 antag	GPR7 antag	TAAR1 nonsel count	TAAR1 ant conf	Ga16 nonsel ag	TAAR1 ag counter
O=C(CSc1nnc(SCc2ccc(Cl)cc2)s1)N/N=C/c1c(Cl)cccc1Cl	.	.	.	.	.	.	/	/	/	/
O=C(O)C1CCCN(S(=O)(=O)c2ccccc2[N+](=O)[O-])C1 (stereo not drawn)	.	.	.	.	.	.	/	/	/	/
Cc1ccc(OCC(=O)Nc2sc3c(c2C#N)CCC3)cc1	.	.	.	.	50.8	.	.	.	.	.
O=C(CSc1ncnc2c1nnn2Cc1ccccc1)NC1CCCCC1	.	.	.	.	.	.	/	/	/	/
Cc1ccc(-n2c3c(c(=O)[nH]c2=O)C(NS(=O)(=O)c2ccc(Cl)cc2)(C(F)(F)F)C(=O)N3)cc1 (stereo not drawn)	.	.	.	.	.	.	/	/	/	/
COc1cc(/C=N/NC(=O)C(=O)/C=C2\NC(C)(C)Cc3ccccc32)ccc1O	.	.	.	.	52	.	23	.	.	.
O=C(COC(=O)c1cccnc1Cl)Nc1nc(-c2ccccc2)cs1	.	.	.	.	68	.	33	.	12	.
COc1ccc(OC)c(CN2CCCC(C(=O)N3CCCCC3)C2)c1 (stereo not drawn)	.	.	.	.	106.2	.	.	.	.	.
Cc1nc(-c2cccc(NC(=O)c3ccc(-n4cccn4)cc3)c2)cs1	.	52	.	.	63	/	22	.	.	.
O=C(Nc1ccccc1)c1cccc(S(=O)(=O)NCc2ccco2)c1	.	.	.	.	.	.	/	/	/	/
COc1cc(C#N)ccc1OCC(=O)Nc1cccc(S(=O)(=O)N(C)c2ccccc2)c1	/	/	.	/	74	/	36	49	.	.
O=C(COc1ccccc1F)Nc1ccc(S(=O)(=O)N2CCCC2)cc1	.	.	.	.	.	/	/	/	/	/
Cn1c(=O)n(C)c2cc([N+](=O)[O-])c(N3CCN(S(=O)(=O)c4ccccc4)CC3)cc21	.	.	.	.	61.9	.	26.3	54.0	14.7	.
O=C(N/N=C/c1ccccc1F)c1ccccc1OCc1ccccc1	.	.	.	.	51	.	.	.	.	.
O=C(NCCc1ccc(Cl)cc1)C1CCN(S(=O)(=O)c2cccs2)CC1	.	.	.	.	61	.	.	50	16	.
Cc1cccc(CN2C(=O)[C@H]3Cc4c([nH]c5ccccc45)C(C)(C)N3C2=O)c1	.	.	.	.	60.5	/	24.1	.	.	.
NS(=O)(=O)c1ccc(NC(=O)c2ccc3c(c2)CCCC3)cc1	.	.	.	.	.	.	/	/	/	/
O=C(O)c1ccccc1C(=O)NCc1cccnc1	.	.	.	.	.	.	/	/	/	/
COCC(=O)NC1CCN(CC(=O)Nc2ccccc2[N+](=O)[O-])CC1	.	.	.	.	.	.	/	/	/	/
Cc1n[nH]c(C)c1CCc1nc2c3ccccc3nc(SCC(=O)Nc3ccccc3F)n2n1	.	.	.	.	61	.	23	.	.	.
Cc1cccn2c(=O)c3cc(C(=O)NC4CCCC4)c(=N)n(CCc4ccccc4)c3nc12	.	.	.	.	.	.	/	/	/	/
Cc1cn([C@H]2C[C@H](O)[C@@H](CCC(=O)NCCc3cccs3)O2)c(=O)[nH]c1=O	/	/	.	/	.	/	/	/	/	/
O=C1NC(=O)/C(=C/c2ccc(-c3cc(C(=O)O)ccc3Cl)o2)S1	.	.	.	.	.	.	/	/	/	/
CC(=O)N1CCc2cc(S(=O)(=O)NCCCN3CCCCC3)ccc21	.	.	.	.	.	.	/	/	/	/

Bioassay records: PubChem, The Scripps Research Institute Molecular Screening Center
